In brackets after ≈: the same amount, converted by molar mass.

Series [1] concerns Staphylococcus aureus. Nature of the series: Antibacterial activity against methicillin-resistant Staphylococcus aureus USA700 assessed as inhibition of visible growth by broth microdilution method. It is filed as functional. (In broth dilution the organism is exposed to a series of concentrations in liquid medium.)
Series [2] concerns Staphylococcus aureus. Nature of the series: Antibacterial activity against vancomycin-intermediate Staphylococcus aureus HIP07256 assessed as inhibition of visible growth by broth microdilution method. Format: functional.
In series [3] the test system is Staphylococcus aureus. The series is described as follows: Antibacterial activity against vancomycin-intermediate Staphylococcus aureus ATCC 700699 assessed as inhibition of visible growth by broth microdilution method. It is filed as functional.
The subject of series [4] is Staphylococcus aureus. The series is described as follows: Antibacterial activity against methicillin-resistant Staphylococcus aureus USA800 assessed as inhibition of visible growth by broth microdilution method. Format: functional.
Series [5] deals with Staphylococcus aureus. The series is described as follows: Antibacterial activity against methicillin-resistant Staphylococcus aureus USA100 assessed as inhibition of visible growth by broth microdilution method. It is filed as functional.
Series [6] relates to HeLa. The series is described as follows: Cytotoxicity against human HeLa cells assessed as cell viability at 11 ug/ml by MTS assay. Format: cell-based. (In general: Formazan colour is commonly taken as a measure of viable cells.)
The subject of series [7] is Staphylococcus aureus. The series is described as follows: Antibacterial activity against methicillin-resistant Staphylococcus aureus USA500 assessed as inhibition of visible growth by broth microdilution method. It is filed as functional.
Series [8] has as its system Staphylococcus aureus. The series is described as follows: Antibacterial activity against vancomycin-resistant Staphylococcus aureus assessed as inhibition of visible growth by broth microdilution method. It is filed as functional.
Series [9] relates to Staphylococcus aureus. The series is described as follows: Antibacterial activity against vancomycin-intermediate Staphylococcus aureus LIM 3 assessed as inhibition of visible growth by broth microdilution method. Format: functional.
Series [10] deals with Staphylococcus aureus. Nature of the series: Antibacterial activity against methicillin-resistant Staphylococcus aureus USA1000 assessed as inhibition of visible growth by broth microdilution method. Format: functional.
For series [11], the system named is Staphylococcus aureus. Nature of the series: Antibacterial activity against methicillin-resistant Staphylococcus aureus NRS108 assessed as inhibition of visible growth by broth microdilution method. Format: functional.
Series [12] relates to Staphylococcus aureus. Nature of the series: Antibacterial activity against methicillin-resistant Staphylococcus aureus NRS107 assessed as inhibition of visible growth by broth microdilution method. Format: functional.
In series [13] the test system is Staphylococcus aureus. Nature of the series: Antibacterial activity against methicillin-resistant Staphylococcus aureus ATCC 43300 assessed as inhibition of visible growth by broth microdilution method. It is filed as functional.
In series [14] the test system is Staphylococcus aureus. The series is described as follows: Antibacterial activity against methicillin-resistant Staphylococcus aureus USA200 assessed as inhibition of visible growth by broth microdilution method. It is filed as functional.
Series [15] deals with Staphylococcus aureus. The series is described as follows: Antibacterial activity against methicillin-resistant Staphylococcus aureus USA300 assessed as inhibition of visible growth by broth microdilution method. It is filed as functional.
Series [16] has as its system Staphylococcus aureus. Nature of the series: Antibacterial activity against methicillin-resistant Staphylococcus aureus NRS119 assessed as inhibition of visible growth by broth microdilution method. Format: functional.
For series [17], the system named is Staphylococcus aureus. Nature of the series: Antibacterial activity against methicillin-resistant Staphylococcus aureus USA1100 assessed as inhibition of visible growth by broth microdilution method. It is filed as functional.
The test system of series [18] is Staphylococcus aureus. The series is described as follows: Antibacterial activity against methicillin-resistant Staphylococcus aureus USA400 assessed as inhibition of visible growth by broth microdilution method. Format: functional.
The test system of series [19] is Staphylococcus aureus. The series is described as follows: Antibacterial activity against methicillin-resistant Staphylococcus aureus NRS194 assessed as inhibition of visible growth by broth microdilution method. It is filed as functional.
The subject of series [20] is Staphylococcus aureus. Nature of the series: Bactericidal activity against methicillin-resistant Staphylococcus aureus USA300 assessed as time required to complete elimination of bacteria by 3-log10 by time-kill assay. Format: functional. Put shortly: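 Viable counts (CFU) followed over a 12-hour window; endpoint is a 3-log10 fall in CFU.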

Turning to `C/C(=N\NC(=N)N)c1sc(-c2ccc(-c3ccccc3)cc2)nc1C`, the MIC – broadly, the least concentration at which growth counts as inhibited – in [1] was 0.8 µg/mL (≈ 2.29 µM); in series [2], 0.5 µg/mL (≈ 1.43 µM); in series [3], 0.6 µg/mL (≈ 1.72 µM); in series [4] it was 1.2 µg/mL (≈ 3.43 µM); in series [5] it was 2 µg/mL (≈ 5.72 µM); in series [7] it was 1.6 µg/mL (≈ 4.58 µM). Besides, the MIC in series [8] was 0.6 µg/mL (≈ 1.72 µM); in series [9] it was 0.6 µg/mL (≈ 1.72 µM); in series [10], 0.8 µg/mL (≈ 2.29 µM); in [11], 2 µg/mL (≈ 5.72 µM); in series [12], 1.2 µg/mL (≈ 3.43 µM); in [13], 0.6 µg/mL (≈ 1.72 µM). Also, the MIC in series [14] was determined as 0.6 µg/mL (≈ 1.72 µM); in series [15] it was 1 µg/mL (≈ 2.86 µM); in series [16] it was 0.6 µg/mL (≈ 1.72 µM); in [17], 0.6 µg/mL (≈ 1.72 µM); in [18], 0.8 µg/mL (≈ 2.29 µM); in series [19], 1.4 µg/mL (≈ 4.01 µM). For the same compound, the Activity entry in [6] is “Non-toxic”.
For the compound `CCCc1ccc(-c2nc(C)c(/C(C)=N/NC(=N)N)s2)cc1`, the minimum inhibitory concentration (MIC) came to 1.2 µg/mL (≈ 3.8 µM) in series [1]; 1.9 µg/mL (≈ 6.02 µM) in [2]; 1.9 µg/mL (≈ 6.02 µM) in series [3]; 1.9 µg/mL (≈ 6.02 µM) in series [4]; 1.6 µg/mL (≈ 5.07 µM) in series [5]; 1.9 µg/mL (≈ 6.02 µM) in [7]. Further, the MIC is 1.2 µg/mL (≈ 3.8 µM) in series [8]; 1.6 µg/mL (≈ 5.07 µM) in series [9]; 1.6 µg/mL (≈ 5.07 µM) in series [10]; 1.2 µg/mL (≈ 3.8 µM) in series [11]; 1.2 µg/mL (≈ 3.8 µM) in [12]; 1.2 µg/mL (≈ 3.8 µM) in series [13]. Moreover, the MIC was found to be 1.9 µg/mL (≈ 6.02 µM) in series [14]; 1.2 µg/mL (≈ 3.8 µM) in series [15]; 1.9 µg/mL (≈ 6.02 µM) in series [16]; 1.6 µg/mL (≈ 5.07 µM) in [17]; 1.2 µg/mL (≈ 3.8 µM) in series [18]; 1.9 µg/mL (≈ 6.02 µM) in series [19]. The Activity result in series [6] is reported as “Non-toxic”.
Consider `CCCCCc1ccc(-c2nc(C)c(/C(C)=N/NC(=N)N)s2)cc1`, for which the MIC is 0.9 µg/mL (≈ 2.62 µM) in [1]; 0.7 µg/mL (≈ 2.04 µM) in [2]; 0.7 µg/mL (≈ 2.04 µM) in series [4]; 0.9 µg/mL (≈ 2.62 µM) in series [11]; 0.5 µg/mL (≈ 1.46 µM) in series [12]; 0.8 µg/mL (≈ 2.33 µM) in series [13]. In addition, the minimal inhibitory concentration (MIC) in series [16] is 0.9 µg/mL (≈ 2.62 µM); in [18], 0.9 µg/mL (≈ 2.62 µM); in series [19], 1.1 µg/mL (≈ 3.2 µM). Further, the Activity result in series [6] is given as “Non-toxic”. In addition, the Time in series [20] worked out at 2 h.
As to `CCCCCCCc1ccc(-c2nc(C)c(/C(C)=N/NC(=N)N)s2)cc1`, the MIC worked out at 4 µg/mL (≈ 10.8 µM) in [1]; 1.5 µg/mL (≈ 4.04 µM) in [2]; 0.7 µg/mL (≈ 1.88 µM) in series [3]; 1.5 µg/mL (≈ 4.04 µM) in series [4]; 3 µg/mL (≈ 8.07 µM) in series [5]; 3 µg/mL (≈ 8.07 µM) in series [7]. For the same compound, the MIC in series [8] is 1.5 µg/mL (≈ 4.04 µM); in series [9], 0.7 µg/mL (≈ 1.88 µM); in [10], 2.5 µg/mL (≈ 6.73 µM); in [11], 3 µg/mL (≈ 8.07 µM); in [12], 1 µg/mL (≈ 2.69 µM); in [13] it was 3 µg/mL (≈ 8.07 µM). Further, the MIC in series [14] came to 1.2 µg/mL (≈ 3.23 µM); in series [15], 2.5 µg/mL (≈ 6.73 µM); in series [16], 1.5 µg/mL (≈ 4.04 µM); in [17] it was 1.5 µg/mL (≈ 4.04 µM); in series [18] it was 1.5 µg/mL (≈ 4.04 µM); in series [19], 3 µg/mL (≈ 8.07 µM). Besides, the Activity result in [6] was “Non-toxic”.
In the case of `CCCCCCCCCc1ccc(-c2nc(C)c(/C(C)=N/NC(=N)N)s2)cc1`, the MIC was 1.8 µg/mL (≈ 4.5 µM) in [1]; 2.9 µg/mL (≈ 7.26 µM) in series [2]; 1.1 µg/mL (≈ 2.75 µM) in [3]; 1.8 µg/mL (≈ 4.5 µM) in series [4]; 3.7 µg/mL (≈ 9.26 µM) in series [7]; 1.1 µg/mL (≈ 2.75 µM) in [9]. Moreover, the MIC worked out at 4.4 µg/mL (≈ 11 µM) in series [11]; 1.1 µg/mL (≈ 2.75 µM) in series [12]; 2.2 µg/mL (≈ 5.51 µM) in series [16]; 4.4 µg/mL (≈ 11 µM) in series [18]; 4.4 µg/mL (≈ 11 µM) in series [19]. Further, in series [6], the Activity entry is given as “Non-toxic”.

For the origin of these results see ChEMBL document CHEMBL3124870, “Discovery and characterization of potent thiazoles versus methicillin- and vancomycin-resistant Staphylococcus aureus” (J Med Chem, 2014).
